Legend:
[1] = target: T1, Steroid 17-alpha-hydroxylase/17,20 lyase (Rattus norvegicus, UniProt P11715); test: Inhibition of 17,20-lyase activity of rat testicular microsomal P450-17alpha
T1 sequence (P11715 whole entry): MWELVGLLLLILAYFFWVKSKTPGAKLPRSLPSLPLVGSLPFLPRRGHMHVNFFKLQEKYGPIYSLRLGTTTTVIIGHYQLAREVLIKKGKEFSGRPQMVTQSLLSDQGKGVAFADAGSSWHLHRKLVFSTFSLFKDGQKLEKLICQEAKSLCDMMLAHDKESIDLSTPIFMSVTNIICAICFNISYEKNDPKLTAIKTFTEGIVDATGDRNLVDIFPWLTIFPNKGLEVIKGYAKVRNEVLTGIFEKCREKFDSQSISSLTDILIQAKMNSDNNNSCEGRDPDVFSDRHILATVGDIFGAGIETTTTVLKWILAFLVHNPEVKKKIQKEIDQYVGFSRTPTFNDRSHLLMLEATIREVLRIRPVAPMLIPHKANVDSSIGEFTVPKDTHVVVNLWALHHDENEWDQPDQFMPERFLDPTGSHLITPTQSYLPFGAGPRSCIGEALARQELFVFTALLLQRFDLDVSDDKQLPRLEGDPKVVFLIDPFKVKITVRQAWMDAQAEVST
In short: (§1)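 Rat testicular microsomal enzyme incubated with radiolabelled substrate. The radiolabelled substrate was separated from the incubation mixture and identified by thin layer chromatography. Both the 17α-hydroxylase and the 17,20-lyase components were assessed this way.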

[2] = target: T1, Steroid 17-alpha-hydroxylase/17,20 lyase; test: Inhibition of 17-alpha-hydroxylase activity of rat testicular microsomal P450-17alpha; in short: as §1

Compound	IC50 [1]	IC50 [2]
CCc1ccc(S(=O)(=O)Oc2ccc(Cn3ccnc3)cc2)cc1	20 nM	110 nM
CCCc1ccc(S(=O)(=O)Oc2ccc(Cn3ccnc3)cc2)cc1	30 nM	1210 nM
CCCCc1ccc(S(=O)(=O)Oc2ccc(Cn3ccnc3)cc2)cc1	40 nM	70 nM
CCCCCc1ccc(S(=O)(=O)Oc2ccc(Cn3ccnc3)cc2)cc1	160 nM	130 nM
O=S(=O)(Oc1ccc(Cn2ccnc2)cc1)c1ccc(-c2ccccc2)cc1	10 nM	100 nM
Oc1ccc(Cn2ccnc2)cc1	1470 nM	2500 nM
Ic1ccc(Cn2ccnc2)cc1	164 nM	730 nM
Cc1ccc(S(=O)(=O)Oc2ccc(Cn3ccnc3)cc2)cc1	30 nM	40 nM
O=S(=O)(Oc1ccc(Cn2ccnc2)cc1)c1ccc(C(F)(F)F)cc1	34 nM	1040 nM
O=S(=O)(Oc1ccc(Cn2ccnc2)cc1)c1ccc(F)cc1	14 nM	200 nM
c1ccc(Cn2ccnc2)cc1 [BENZYLIMIDAZOLE]	> 3000 nM	> 3000 nM
CC(=O)N1CCN(c2ccc(OCC3COC(Cn4ccnc4)(c4ccc(Cl)cc4Cl)O3)cc2)CC1 (centres undefined) [KETOCONAZOLE]	206 nM	2660 nM
